The test system of series [1] is Enterococcus faecalis. Put plainly: Antibacterial activity against vancomycin-susceptible Enterococcus faecalis 309 after 24 hrs by broth macrodilution method. The format is functional.
Series [2] deals with Enterococcus faecalis. Put plainly: Antibacterial activity against vancomycin-susceptible Enterococcus faecalis 1209 after 24 hrs by broth macrodilution method. The format is functional.
The test system of series [3] is Enterococcus faecalis. Put plainly: Antibacterial activity against vancomycin-resistant Enterococcus faecalis UCN41 after 24 hrs by broth macrodilution method. It is filed as functional.
Series [4] has as its system Enterococcus faecalis. Put plainly: Antibacterial activity against vancomycin-susceptible Enterococcus faecalis JH2-2 after 24 hrs by broth macrodilution method. The format is functional.
The subject of series [5] is Enterococcus faecalis. In words: Antibacterial activity against vancomycin-susceptible Enterococcus faecalis 309 challenged with ID90 bacterial size inoculum in Wistar rat assessed as infection at single administration of 2 to 3 g, po. It is filed as functional, organism-based. A digest of the protocol: (§1)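 Female Wistar rats (180–200 g) with catheter-induced sterile aortic vegetations. 24 h after catheterization, drug is delivered i.v. by pump at changing flow rates to mimic human serum kinetics of a single 2–3 g oral dose. Rats are challenged i.v. with the ID90 at peak serum concentration. Vegetations are cultured 72 h after prophylaxis ends; sterile = no growth (detection ≥2 log10 CFU/g).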

Series [6] concerns Enterococcus faecalis. Put plainly: Antibacterial activity against vancomycin-susceptible Enterococcus faecalis JH2-2 challenged with ID90 bacterial size inoculum in Wistar rat assessed as infection at single administration of 2 to 3 g, po. It is filed as functional, organism-based. A digest of the protocol: as §1
The test system of series [7] is Rattus norvegicus. Put plainly: T>MIC in Enterococcus faecalis infected Wistar rat at single administration of 2 to 3 g, po. It is filed as ADME, organism-based. The following applies: in vivo. The method in brief:
(§2)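 Catheterized female Wistar rats received pump-controlled i.v. infusion at changing flow rates simulating human serum kinetics of the oral regimen. Serum drug levels were measured by agar diffusion bioassay in groups of 3–5 animals. Indicator organisms were B. subtilis ATCC 6633 for amoxicillin (detection limit 0.39 mg/liter) and S. aureus ATCC 29213 for linezolid (detection limit 3.12 mg/liter). Values are means ± SD.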

For series [8], the system named is Enterococcus faecalis. Put plainly: Antibacterial activity against vancomycin-resistant Enterococcus faecalis UCN41 challenged with ID90 bacterial size inoculum in Wistar rat assessed as infection at single administration of 2 to 3 g, po. It is filed as functional, organism-based. A digest of the protocol: (§3)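 Female Wistar rats (180 to 200 g) with catheter-induced sterile aortic vegetations; 24 h after catheterization, groups of 10 received prophylaxis by pump at changing flow rates mimicking human serum kinetics; controls got i.v. saline. I.v. challenge at peak serum drug level with ID90 or 10 times ID90. Vegetations cultured 72 h after prophylaxis ended; sterile if no growth, detection limit ≥2 log10 CFU/g.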

Series [9] in a line: Cmax in Enterococcus faecalis infected Wistar rat at single administration of 2 to 3 g, po. The format is ADME, organism-based. The following applies: in vivo. A digest of the protocol: as §2
Series [10] has as its system Enterococcus faecalis. Put plainly: Antibacterial activity against vancomycin-susceptible Enterococcus faecalis 1209 challenged with 10 times ID90 bacterial size inoculum in Wistar rat assessed as infection at single administration of 2 to 3 g, po.
Series [11] concerns Enterococcus faecalis. Put plainly: Antibacterial activity against vancomycin-resistant Enterococcus faecalis UCN41 challenged with 10 times ID90 bacterial size inoculum in Wistar rat assessed as infection at single administration of 600 mg, po. It is filed as functional, organism-based. A digest of the protocol:
as §3

The subject of series [12] is Enterococcus faecalis. In words: Antibacterial activity against vancomycin-susceptible Enterococcus faecalis 309 challenged with 10 times ID90 bacterial size inoculum in Wistar rat assessed as infection at single administration of 2 to 3 g, po.
Series [13] can be described thus: Tmax in Enterococcus faecalis infected Wistar rat at single administration of 2 to 3 g, po. The format is ADME, organism-based. The following applies: in vivo. The method in brief:
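Female Wistar rats (180-200 g) with catheter-induced sterile aortic vegetations; 24 h after catheterization, drug delivered by pump at changing flow rates to mimic human serum kinetics of a single 2-3 g oral dose. Serum levels in groups of 3-5 rats by agar diffusion bioassay (Bacillus subtilis ATCC 6633 indicator; detection limit 0.39 mg/liter); means ± SD.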

A short description of series [14]: Tmax in Enterococcus faecalis infected Wistar rat at 600 mg, po two consecutive administration every 12 hrs. It is filed as ADME, organism-based. The following applies: in vivo. A digest of the protocol: (§4)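 Female Wistar rats (180–200 g) with sterile aortic vegetations from a carotid catheter received drug 24 h later by pump at changing flow rates, mimicking human serum kinetics of 600 mg oral doses every 12 h. Serum levels were measured in groups of three to five rats by agar diffusion bioassay (S. aureus ATCC 29213 indicator; detection limit 3.12 mg/liter).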

Series [15] concerns Rattus norvegicus. Put plainly: T>MIC in Enterococcus faecalis infected Wistar rat at 600 mg, po two consecutive administration every 12 hrs. It is filed as ADME, organism-based. The following applies: in vivo. A digest of the protocol: as §2
Series [16] can be described thus: Cmax in Enterococcus faecalis infected Wistar rat at single administration of 600 mg, po. Also on record: dose 600 mg, route oral. To be noted: in vivo. It is filed as ADME, organism-based. The method in brief:
as §2

Series [17] concerns Rattus norvegicus. Put plainly: T>MIC in Enterococcus faecalis infected Wistar rat at 600 mg, po four consecutive administration every 12 hrs. To be noted: in vivo. It is filed as ADME, organism-based. The method in brief:
as §2

The nature of series [18]: Tmax in Enterococcus faecalis infected Wistar rat at single administration of 600 mg, po. It is filed as ADME, organism-based. To be noted: in vivo. A digest of the protocol: as §4
A short description of series [19]: Cmax in Enterococcus faecalis infected Wistar rat at 600 mg, po four consecutive administration every 12 hrs. It is filed as ADME, organism-based. The following applies: in vivo. More on the design: dose 600 mg, route oral. A digest of the protocol:
as §2

Series [20] relates to Rattus norvegicus. Put plainly: T>MIC in Enterococcus faecalis infected Wistar rat at single administration of 600 mg, po. The following applies: in vivo. It is filed as ADME, organism-based. A digest of the protocol:
as §2

Series [21] in a line: Cmax in Enterococcus faecalis infected Wistar rat at 600 mg, po two consecutive administration every 12 hrs. It is filed as ADME, organism-based. More on the design: dose 600 mg, route oral. To be noted: in vivo. The method in brief: as §2
The nature of series [22]: Tmax in Enterococcus faecalis infected Wistar rat at 600 mg, po four consecutive administration every 12 hrs. The format is ADME, organism-based. The following applies: in vivo. The method in brief: as §4
Series [23] concerns Enterococcus faecalis. In words: Antibacterial activity against vancomycin-susceptible Enterococcus faecalis JH2-2 challenged with ID90 bacterial size inoculum in Wistar rat assessed as infection at single administration 1 g, iv. It is filed as functional, organism-based. The method in brief: as §3
Series [24] in a line: Cmax in Enterococcus faecalis infected Wistar rat at single administration of 1 g, iv. It is filed as ADME, organism-based. More on the design: dose 1 g, route intravenous. The following applies: in vivo. The method in brief:
(§5)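 Serum drug levels in rats receiving human-kinetics simulation by pump, measured in groups of three to five animals by agar diffusion bioassay with Bacillus subtilis ATCC 6633 as indicator; detection limit 1.76 mg/liter; linear standard curves. Values as means ± SD.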

For series [25], the system named is Rattus norvegicus. In words: T>MIC in Enterococcus faecalis infected Wistar rat at single administration of 1 g, iv. The format is ADME, organism-based. The following applies: in vivo. A digest of the protocol: as §5
The nature of series [26]: Tmax in Enterococcus faecalis infected Wistar rat at single administration of 1 g, iv. The format is ADME, organism-based. To be noted: in vivo. The method in brief:
as §5

For series [27], the system named is Enterococcus faecalis. Put plainly: Antibacterial activity against vancomycin-resistant Enterococcus faecalis UCN41 challenged with ID90 bacterial size inoculum in Wistar rat assessed as infection at single administration of 1 g, iv. It is filed as functional, organism-based. The method in brief: as §3
The mark [28] stands for this setting: Enterococcus faecalis, 309, 24 h.
[29] abbreviates: Enterococcus faecalis, 1209, 24 h.

Values after ≈ are worked out from the molar mass of the structure shown. Active and inactive are the calls of the source. No cut-off for these calls is given here. Some results are limits rather than exact numbers.

As usually defined, the MIC is the least concentration at which growth counts as inhibited. Lower therefore signals a more susceptible organism. As for GENTAMICIN, the MIC came to 64 µg/mL against Enterococcus faecalis [1], 16 µg/mL in the series on Enterococcus faecalis [2], 1 µg/mL with Enterococcus faecalis [3] and 2 µg/mL in the series on Enterococcus faecalis [4].
The term Cmax denotes the highest concentration seen after dosing. The term Tmax denotes the time at which the peak concentration occurs. For the compound `CC1(C)S[C@@H]2[C@H](NC(=O)[C@H](N)c3ccc(O)cc3)C(=O)N2[C@H]1C(=O)O` [AMOXICILLIN], the outcome in the series with Enterococcus faecalis [5], with Enterococcus faecalis [6], with Enterococcus faecalis [8], in the series on Enterococcus faecalis [10], with Enterococcus faecalis [11] and in the series on Enterococcus faecalis [12] was Active. The MIC in the series with Enterococcus faecalis [1] (setting [28]) is 0.5 µg/mL (≈ 1.37 µM); in the series with Enterococcus faecalis [2] (setting [29]) it was 1 µg/mL (≈ 2.74 µM); against Enterococcus faecalis [3] (UCN41, 24 h), 0.25 µg/mL (≈ 0.684 µM); against Enterococcus faecalis [4] (JH2-2, 24 h) it was 0.25 µg/mL (≈ 0.684 µM). Besides, in the series on Rattus norvegicus [7], the “T>MIC” value amounted to 12 h. Also, the Cmax in series [9] amounted to 29400 ng/mL. Also, in [13], the Tmax was 2 h.
With `CC(=O)NC[C@H]1CN(c2ccc(N3CCOCC3)c(F)c2)C(=O)O1` [LINEZOLID], the Tmax in [14], in series [18] and in series [22] was 1 h throughout. Besides, the “T>MIC” value with Rattus norvegicus [15] turned out to be 24 h; in the series with Rattus norvegicus [17] it was 48 h; with Rattus norvegicus [20], 12 h. The Cmax worked out at 17500 ng/mL in series [16], 19300 ng/mL in [19] and 18600 ng/mL in series [21]. For the same compound, the outcome in the series on Enterococcus faecalis [11] was inactive.
In the case of `CN[C@H](CC(C)C)C(=O)N[C@H]1C(=O)N[C@@H](CC(N)=O)C(=O)N[C@H]2C(=O)N[C@H]3C(=O)N[C@H](C(=O)N[C@H](C(=O)O)c4cc(O)cc(O)c4-c4cc3ccc4O)[C@H](O)c3ccc(c(Cl)c3)Oc3cc2cc(c3O[C@@H]2O[C@H](CO)[C@@H](O)[C@H](O)[C@H]2O[C@H]2C[C@](C)(N)[C@H](O)[C@H](C)O2)Oc2ccc(cc2Cl)[C@H]1O` [VANCOMYCIN], the result in the series on Enterococcus faecalis [23] was Active. In addition, the MIC is 4 µg/mL (≈ 2.76 µM) against Enterococcus faecalis [1] (setting [28]); 4 µg/mL (≈ 2.76 µM) with Enterococcus faecalis [2] (setting [29]); greater than 256 µg/mL against Enterococcus faecalis [3] (UCN41, 24 h); 1 µg/mL (≈ 0.69 µM) in the series on Enterococcus faecalis [4] (JH2-2, 24 h). In series [24], this compound had a Cmax of 37800 ng/mL. The “T>MIC” value in the series with Rattus norvegicus [25] amounted to 12 h. For the same compound, the Tmax in series [26] came to 0.5 h. Also, the outcome with Enterococcus faecalis [27] was inactive.

Values taken from ChEMBL document CHEMBL1145514, “Single-dose oral amoxicillin or linezolid for prophylaxis of experimental endocarditis due to vancomycin-susceptible and vancomycin-resistant Enterococcus faecalis” (Antimicrob Agents Chemother, 2007).
